Experimental data as given in article PMC7330163 (Pharmacology Research & Perspectives, 2020).
Marks after values point to notes of the source that are not given here.

Tests used:
[1] = test system: CYP1A2; test: Induction of P450 mRNA in human hepatocytes; assay type: cell-based; conditions: up to 10 µmol/L
In short: (§1)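 Three human hepatocyte batches were cultured as monolayers and treated for 48–89 h with test compound, diluted 1000-fold from DMSO stock, or vehicle. Medium with fresh drug renewed every 24 h; rifampicin and omeprazole served as positive controls. CYP mRNA then measured.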

[2] = test system: total P450; test: Total P450 concentration in liver microsomes of the 4-week rat toxicity study; assay type: in vivo, Sprague-Dawley rat; conditions: 4 weeks
In short: (§2)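 Microsomes were made from pooled liver (1.5–2 g per dose group) of 4-week toxicity studies, including vehicle controls. Tissue homogenised in ice-cold 50 mmol/L Tris-HCl pH 7.4 with 250 mmol/L sucrose, spun at 9000 g then 100 000 g (4°C), and the pellet washed in 100 mmol/L pyrophosphate pH 7.25 with 1 mmol/L EDTA. Total P450 by carbon monoxide spectrophotometric assay.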

[3] = test system: Cyp3a2; test: Taqman mRNA upregulation in rat liver, 4-week toxicity study; assay type: in vivo, Sprague-Dawley rat; conditions: male rats, 4-week study
In short: (§3)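 Livers came from satellite-group rats of both sexes (n = 5–6) in the 4-week study, dosed once daily at 0, 50, 150, 450 or 1500 mg/kg in modified gelatine. Transcripts quantified by comparative Ct, normalised to 18S and to vehicle-treated controls; fold change = 2−ΔΔCT.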

[4] = test system: Cyp3a12; test: Taqman mRNA upregulation in dog liver, 4-week toxicity study; assay type: in vivo, Beagle dog; conditions: 4 weeks; for increase in Cyp3a12 mRNA expression: 500 mg/kg
In short: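 Liver samples (n = 2–3) came from main-group Beagles of the 4-week study, dosed daily at 0, 5, 50 or 500 mg/kg in modified gelatine. Cyp3a12 transcript normalised to 18S and to vehicle-treated dogs (ΔΔCT); fold = 2−ΔΔCT.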

[5] = test system: Cyp2c11; test: Taqman mRNA upregulation in rat liver, 8-day mechanistic follow-up study; assay type: in vivo, Sprague-Dawley rat; conditions: male rats, 8-day follow-up study, relative to vehicle control
In short: (§4)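 Male Sprague-Dawley rats (n = 4) were given 0, 5, 15 or 50 mg/kg daily for 8 days as a suspension in modified gelatine. Liver transcripts were normalised to 18S and to vehicle-treated rats by the ΔΔCT method; fold = 2−ΔΔCT.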

[6] = test system: hepatic OATP transporters; conditions: partitions into liver by passive diffusion; cited from earlier work
[7] = test system: CYP3A4; test: Induction of P450 mRNA in human hepatocytes; assay type: cell-based; conditions: 10 µmol/L
In short: as §1

[8] = test system: Cyp2c13; test: Taqman mRNA upregulation in rat liver; assay type: in vivo, Sprague-Dawley rat; conditions: male-specific
[9] = test system: CYP3A4; conditions: clinical trials, man, 10 mg; cited from earlier work
[10] = man, therapeutic dose of 10 mg; clinical trials ref 19; cited from earlier work
[11] = Single-dose intravenous pharmacokinetics in rat; assay type: in vivo, Sprague-Dawley rat; conditions: for AUC / Vd / clearance / half-life: Sprague-Dawley, plasma, iv
[12] = cited from earlier work
[13] = test system: Cyp3a1; test: Taqman mRNA upregulation in rat liver, 4-week toxicity study; assay type: in vivo, Sprague-Dawley rat
In short: as §3

[14] = test system: Cyp3a1; test: Taqman mRNA upregulation in rat liver, 8-day mechanistic follow-up study; assay type: in vivo, Sprague-Dawley rat; conditions: male rats, 8-day follow-up study, relative to vehicle control
In short: as §4

[15] = test system: CYP3A4; test: Induction of P450 enzyme activity in human hepatocytes; assay type: cell-based; conditions: up to 10 µmol/L
In short: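 Three batches of human hepatocyte monolayers were exposed for 48–89 h to test compound (DMSO stock diluted 1000-fold), with medium and fresh drug or vehicle renewed every 24 h; rifampicin and omeprazole as positive controls. Cells then washed with MEM, held 10 min at 37°C, and incubated with 200 µmol/L nifedipine for 2 h at 37°C, 5% CO2, as CYP3A4 activity marker.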

[16] = test system: Cyp3a2; test: Taqman mRNA upregulation in rat liver, 8-day mechanistic follow-up study; assay type: in vivo, Sprague-Dawley rat; conditions: male rats, 8-day follow-up study, relative to vehicle control
In short: as §4

[17] = test system: Cyp2c6; test: Taqman mRNA upregulation in rat liver, 4-week toxicity study; assay type: in vivo, Sprague-Dawley rat; conditions: 4-week study
In short: as §3

[18] = test system: total P450; test: Total P450 concentration in liver microsomes of the 4-week dog toxicity study; assay type: in vivo, Beagle dog; conditions: 4 weeks
In short: as §2

## CCCNS(=O)(=O)Nc1ncnc(OCCOc2ncc(Br)cn2)c1-c1ccc(Br)cc1 [macitentan]
[1]
  change in CYP1A2 mRNA expression: No change
[2]; female rats, macitentan 50 mg/kg daily
  P450 (total, liver microsomes): 1.05 nmol/mg
[2]; female rats, macitentan 150 mg/kg daily
  P450 (total, liver microsomes): 1.15 nmol/mg
[2]; female rats, macitentan 450 mg/kg daily
  P450 (total, liver microsomes): 1.18 nmol/mg
[2]; female rats, macitentan 1500 mg/kg daily
  P450 (total, liver microsomes): 0.90 nmol/mg
[2]; male rats, macitentan 50 mg/kg daily
  P450 (total, liver microsomes): 1.35 nmol/mg
[2]; male rats, macitentan 150 mg/kg daily
  P450 (total, liver microsomes): 1.41 nmol/mg
[2]; male rats, macitentan 450 mg/kg daily
  P450 (total, liver microsomes): 1.33 nmol/mg
[2]; male rats, macitentan 1500 mg/kg daily
  P450 (total, liver microsomes): 1.45 nmol/mg
[3]; 50 mg/kg daily, relative to vehicle control = 1.00
  Upregulation of Cyp3a2 mRNA: 3.65 ± 1.03
[3]; 150 mg/kg daily, relative to vehicle control
  Upregulation of Cyp3a2 mRNA: 4.53 ± 1.31
[3]; 450 mg/kg daily, relative to vehicle control
  Upregulation of Cyp3a2 mRNA: 5.21 ± 1.33
[3]; 1500 mg/kg daily, relative to vehicle control
  Upregulation of Cyp3a2 mRNA: 6.50 ± 2.40
[4]; female dogs, 5 mg/kg daily, relative to vehicle control
  Upregulation of Cyp3a12 mRNA: 2.84 ± 0.44
[4]; female dogs, 50 mg/kg daily, relative to vehicle control
  Upregulation of Cyp3a12 mRNA: 4.34 ± 0.61
[4]; female dogs, 500 mg/kg daily, relative to vehicle control, n = 2 only
  Upregulation of Cyp3a12 mRNA: 12.7 ^a
[4]; female dogs
  increase in Cyp3a12 mRNA expression: 12.7 fold
[4]; male dogs, 5 mg/kg daily, relative to vehicle control = 1.00
  Upregulation of Cyp3a12 mRNA: 1.63 ± 0.72
[4]; male dogs, 50 mg/kg daily, relative to vehicle control
  Upregulation of Cyp3a12 mRNA: 6.45 ± 1.71
[4]; male dogs, 500 mg/kg daily, relative to vehicle control
  Upregulation of Cyp3a12 mRNA: 18.6 ^b
[4]; male dogs
  increase in Cyp3a12 mRNA expression: 18.6 fold
[5]; 5 mg/kg daily
  Upregulation of Cyp2c11 mRNA: 1.55 ± 0.22
[5]; 15 mg/kg daily
  Upregulation of Cyp2c11 mRNA: 1.65 ± 1.35
[5]; 50 mg/kg daily
  Upregulation of Cyp2c11 mRNA: 2.50 ± 0.85
[6]
  substrate of hepatic OATP transporters: not a substrate of hepatic OATP transporters
[7]
  increase in CYP3A4 mRNA vs DMSO control: about 11 fold
[8]
  Induction of Cyp2c13 mRNA: No induction
[9]
  effect on the pharmacokinetics of the sensitive CYP3A4 substrate sildenafil: neither changed the pharmacokinetics
[10]
  plasma exposure (AUC0‐24h): 5400 ng·h/mL
[11]; F, 0.3 mg/kg single iv, geometric mean (range)
  T 1/2: 8.9 (6.6‐12) h
[11]; female, 0.3 mg/kg
  AUC: 2990 ng·h/mL
  Vd: 1.4 L/kg
  clearance: 2 mL/min/kg
  half-life: 8.9 h
[11]; male, 0.1 mg/kg
  AUC: 270 ng·h/mL
  Vd: 1.6 L/kg
  clearance: 6.5 mL/min/kg
  half-life: 3.8 h
[11]; male, 0.3 mg/kg
  AUC: 610 ng·h/mL
  Vd: 1.2 L/kg
  clearance: 8.2 mL/min/kg
  half-life: 1.9 h
[11]; single iv
  CL in female rats as percent of the value in male animals: 25%
[12]
  aqueous solubility: low aqueous solubility
[13]; female rats, 50 mg/kg daily, 4-week study, relative to vehicle control
  Upregulation of Cyp3a1 mRNA: 12.1 ± 4.4
[13]; female rats, 150 mg/kg daily, 4-week study, relative to vehicle control
  Upregulation of Cyp3a1 mRNA: 38.3 ± 10.7
[13]; female rats, 450 mg/kg daily, 4-week study, relative to vehicle control
  Upregulation of Cyp3a1 mRNA: 55.3 ± 13.1
[13]; female rats, 1500 mg/kg daily, 4-week study, relative to vehicle control
  Upregulation of Cyp3a1 mRNA: 106 ± 34
[13]; female rats, 1500 mg/kg, 4 weeks, vs control
  Upregulation of Cyp3a1 mRNA: 106 fold
[13]; male rats, 50 mg/kg daily, 4-week study, relative to vehicle control = 1.00
  Upregulation of Cyp3a1 mRNA: 2.17 ± 0.37
[13]; male rats, 150 mg/kg daily, 4-week study, relative to vehicle control
  Upregulation of Cyp3a1 mRNA: 3.51 ± 1.36
[13]; male rats, 450 mg/kg daily, 4-week study, relative to vehicle control
  Upregulation of Cyp3a1 mRNA: 4.87 ± 0.51
[13]; male rats, 1500 mg/kg daily, 4-week study, relative to vehicle control
  Upregulation of Cyp3a1 mRNA: 9.96 ± 4.18
[13]; male rats, 1500 mg/kg, 4 weeks
  increase of Cyp3a1 mRNA vs control: about 10 fold
[14]; 5 mg/kg daily
  Upregulation of Cyp3a1 mRNA: 1.66 ± 0.75
[14]; 15 mg/kg daily
  Upregulation of Cyp3a1 mRNA: 2.53 ± 2.02
[14]; 50 mg/kg daily
  Upregulation of Cyp3a1 mRNA: 6.04 ± 3.00
[15]
  increase in CYP3A4 enzyme activity: fivefold
[16]; 5 mg/kg daily
  Upregulation of Cyp3a2 mRNA: 1.46 ± 0.18
[16]; 15 mg/kg daily
  Upregulation of Cyp3a2 mRNA: 2.37 ± 1.43
[16]; 50 mg/kg daily
  Upregulation of Cyp3a2 mRNA: 4.04 ± 0.98
[17]; female rats, 50 mg/kg daily, relative to vehicle control
  Upregulation of Cyp2c6 mRNA: 2.78 ± 0.95
[17]; female rats, 150 mg/kg daily, relative to vehicle control
  Upregulation of Cyp2c6 mRNA: 4.21 ± 0.51
[17]; female rats, 450 mg/kg daily, relative to vehicle control
  Upregulation of Cyp2c6 mRNA: 4.35 ± 1.54
[17]; female rats, 1500 mg/kg daily, relative to vehicle control
  Upregulation of Cyp2c6 mRNA: 3.29 ± 0.77
[17]; male rats, 50 mg/kg daily, relative to vehicle control = 1.00
  Upregulation of Cyp2c6 mRNA: 6.21 ± 1.02
[17]; male rats, 150 mg/kg daily, relative to vehicle control
  Upregulation of Cyp2c6 mRNA: 4.36 ± 1.96
[17]; male rats, 450 mg/kg daily, relative to vehicle control
  Upregulation of Cyp2c6 mRNA: 9.53 ± 1.26
[17]; male rats, 1500 mg/kg daily, relative to vehicle control
  Upregulation of Cyp2c6 mRNA: 9.20 ± 3.29
[18]; female dogs, macitentan 5 mg/kg daily
  P450 (total, liver microsomes): 0.63 nmol/mg
[18]; female dogs, macitentan 50 mg/kg daily
  P450 (total, liver microsomes): 0.87 nmol/mg
[18]; female dogs, macitentan 500 mg/kg daily
  P450 (total, liver microsomes): 0.84 nmol/mg
[18]; male dogs, macitentan 5 mg/kg daily
  P450 (total, liver microsomes): 0.50 nmol/mg
[18]; male dogs, macitentan 50 mg/kg daily
  P450 (total, liver microsomes): 0.73 nmol/mg
[18]; male dogs, macitentan 500 mg/kg daily
  P450 (total, liver microsomes): 1.00 nmol/mg
